# From ChEMBL document CHEMBL3352485 (J Med Chem, 2014)
# Key:
# Rattus norvegicus [1] = assay: Testosterone-suppressive activity in Crl:CD(SD) rat assessed as number of animal with plasma testosterone level below the limit of detection at 0.1 nmol/hr, sc through osmotic pumps measured after 6 days by RIA; type: functional
# Procedure, shortened: (§1)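 Peptide was dissolved in distilled water or 50% DMSO as 0.1–2 mM pump solutions and delivered by ALZET osmotic pumps implanted subcutaneously in the back of 9-week-old male Crl:CD(SD) rats (n = 5) under ether. Controls received distilled-water pumps. After 6 days, rats were decapitated and plasma was recovered with aprotinin/EDTA. Testosterone was measured by RIA, and the number of rats below the detection limit (0.04 ng/mL) was counted.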
# KiSS-1 receptor [2] = molecular target: T1, KiSS-1 receptor (Rattus norvegicus, UniProt Q924U1); assay: Agonist activity at rat KISS1R transfected in CHO cells assessed as intracellular calcium flux after 24 hrs by functional FLIPR assay; type: cell-based
# T1 sequence (Q924U1 whole entry): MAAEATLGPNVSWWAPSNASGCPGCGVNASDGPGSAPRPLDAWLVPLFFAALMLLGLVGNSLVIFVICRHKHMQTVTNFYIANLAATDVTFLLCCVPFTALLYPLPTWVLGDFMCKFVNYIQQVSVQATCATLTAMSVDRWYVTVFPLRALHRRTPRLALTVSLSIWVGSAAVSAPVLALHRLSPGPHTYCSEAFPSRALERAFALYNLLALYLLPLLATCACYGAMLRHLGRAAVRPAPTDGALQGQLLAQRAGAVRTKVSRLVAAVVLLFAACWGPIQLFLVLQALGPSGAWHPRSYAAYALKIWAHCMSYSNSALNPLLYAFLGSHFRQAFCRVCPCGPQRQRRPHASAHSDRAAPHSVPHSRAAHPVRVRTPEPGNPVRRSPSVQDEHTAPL
# KiSS-1 receptor [3] = molecular target: T1, KiSS-1 receptor; assay: Displacement of radioligand from rat KISS1R transfected in CHO cells; type: cell-based
# KiSS-1 receptor [4] = molecular target: T2, KiSS-1 receptor (Homo sapiens, UniProt Q969F8); assay: Agonist activity at human KISS1R transfected in CHO cells assessed as intracellular calcium flux after 24 hrs by functional FLIPR assay; type: cell-based
# T2 sequence (Q969F8 whole entry): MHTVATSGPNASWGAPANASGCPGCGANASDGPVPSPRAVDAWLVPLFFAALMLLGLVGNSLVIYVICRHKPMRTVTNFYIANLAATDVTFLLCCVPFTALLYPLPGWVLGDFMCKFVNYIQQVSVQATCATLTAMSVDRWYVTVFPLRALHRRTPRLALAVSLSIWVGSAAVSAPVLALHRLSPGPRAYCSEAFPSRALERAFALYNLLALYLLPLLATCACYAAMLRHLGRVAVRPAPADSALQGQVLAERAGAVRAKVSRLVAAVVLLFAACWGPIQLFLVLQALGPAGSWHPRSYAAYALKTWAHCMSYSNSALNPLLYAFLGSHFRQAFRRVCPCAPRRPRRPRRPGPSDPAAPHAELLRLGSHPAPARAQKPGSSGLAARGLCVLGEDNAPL
# Procedure, shortened: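 CHO cells stably expressing human KISS1R were seeded at 15 000 cells/mL, cultured 24 h, then loaded with fluo-3 for 1 h at 37 °C in HBSS/HEPES (pH 7.4) with probenecid and FBS. Cells were washed in HBSS with 2.5 mM probenecid. Peptides came from 1 mM DMSO stocks diluted in buffer containing probenecid, 0.2% BSA and 0.1% CHAPS. Fluorescence was recorded on FLIPR for 3 min; peak counts over 0–180 s gave agonist activity.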
# Rattus norvegicus [5] = assay: Testosterone-suppressive activity in Crl:CD(SD) rat assessed as number of animal with plasma testosterone level below the limit of detection at 0.3 nmol/hr, sc through osmotic pumps measured after 6 days by RIA; type: functional; procedure, shortened: as §1
# Rattus norvegicus [6] = assay: Testosterone-suppressive activity in Crl:CD(SD) rat assessed as number of animal with plasma testosterone level below the limit of detection at 2 nmol/hr, sc through osmotic pumps measured after 6 days by RIA; type: functional; procedure, shortened: as §1
# Rattus norvegicus [7] = assay: Testosterone-suppressive activity in Crl:CD(SD) rat assessed as number of animal with plasma testosterone level below the limit of detection at 0.5 nmol/hr, sc through osmotic pumps measured after 6 days by RIA; type: functional; procedure, shortened: as §1
# KiSS-1 receptor [8] = molecular target: T2, KiSS-1 receptor; assay: Displacement of radioligand from human KISS1R transfected in CHO cells; type: cell-based
# Procedure, shortened: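 Binding used membrane fractions prepared from CHO cells expressing recombinant human KISS1R.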
# [9] = Stability of the compound in aqueous solution (JP1) assessed as residual ratio at pH 1.2 up to 2 weeks by HPLC analysis relative to initial level; type: physicochemical
# Procedure, shortened: (§2)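 Peptides in aqueous solution at pH 1.2 (JP1, containing 10% acetonitrile), 3, 5 or 7 were kept in the dark at 37 °C for up to 2 weeks. Peptide remaining was quantified from HPLC peak area, with detection at 230–280 nm. The residual ratio (stability index) was expressed relative to the time-0 amount, taken as 100%.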
# [10] = Stability of the compound in aqueous solution assessed as residual ratio at pH 5 up to 2 weeks by HPLC analysis relative to initial level; type: physicochemical; procedure, shortened: as §2
# [11] = Stability of the compound in aqueous solution assessed as residual ratio at pH 3 up to 1 week by HPLC analysis relative to initial level; type: physicochemical; procedure, shortened: as §2
# [12] = Stability of the compound in aqueous solution assessed as residual ratio at pH 7 up to 2 weeks by HPLC analysis relative to initial level; type: physicochemical; procedure, shortened: as §2
# [13] = Stability of the compound in aqueous solution (JP1) assessed as residual ratio at pH 1.2 up to 1 week by HPLC analysis relative to initial level; type: physicochemical; procedure, shortened: as §2
# [14] = Stability of the compound in aqueous solution assessed as residual ratio at pH 5 up to 1 week by HPLC analysis relative to initial level; type: physicochemical; procedure, shortened: as §2
# [15] = Stability of the compound in aqueous solution assessed as residual ratio at pH 7 up to 1 week by HPLC analysis relative to initial level; type: physicochemical; procedure, shortened: as §2
# [16] = Stability of the compound in aqueous solution assessed as residual ratio at pH 3 up to 2 weeks by HPLC analysis relative to initial level; type: physicochemical; procedure, shortened: as §2
EC50 (KiSS-1 receptor [2]),EC50 (KiSS-1 receptor [4]),Ki (KiSS-1 receptor [8]),Structure (SMILES),also measured
6 nM,0.87 nM,0.074 nM,CNC(=N)NCCC[C@H](NC(=O)[C@H](CC(C)C)NC(=O)NNC(=O)[C@H](Cc1ccccc1)NC(=O)[C@H](CO)NC(=O)[C@H](CC(N)=O)NC(=O)[C@@H](Cc1ccncc1)NC(=O)[C@H](N)Cc1ccc(O)cc1)C(=O)N[C@@H](Cc1c[nH]c2ccccc12)C(N)=O,Activity (Rattus norvegicus [1]): 0 rats (n = 5); Ki (KiSS-1 receptor [3]): 0.13 nM; Activity (Rattus norvegicus [5]): 40%; Activity (Rattus norvegicus [6]): 80%; Activity (Rattus norvegicus [7]): 60%
13 nM,1.2 nM,0.096 nM,CNC(=N)NCCC[C@H](NC(=O)[C@H](CC(C)C)NC(=O)NNC(=O)[C@H](Cc1ccccc1)NC(=O)[C@@H]1CCCN1C(=O)[C@H](CC(N)=O)NC(=O)[C@@H](Cc1ccncc1)NC(=O)[C@H](N)Cc1ccc(O)cc1)C(=O)N[C@@H](Cc1c[nH]c2ccccc12)C(N)=O,Activity (Rattus norvegicus [7]): 20%
9.3 nM,0.7 nM,0.2 nM,CNC(=N)NCCC[C@H](NC(=O)[C@H](CC(C)C)NC(=O)NNC(=O)[C@H](Cc1ccccc1)NC(=O)[C@H](CO)NC(=O)[C@H](C)NC(=O)[C@@H](Cc1ccncc1)NC(=O)[C@H](N)Cc1ccc(O)cc1)C(=O)N[C@@H](Cc1c[nH]c2ccccc12)C(N)=O,Ki (KiSS-1 receptor [3]): 3.6 nM; Activity (Rattus norvegicus [6]): 0%
95 nM,2.8 nM,–,CNC(=N)NCCC[C@H](NC(=O)[C@H](CC(C)C)NC(=O)NNC(=O)[C@H](Cc1ccccc1)NC(=O)[C@@H]1CC(O)CN1C(=O)[C@H](CC(N)=O)NC(=O)[C@@H](Cc1ccncc1)NC(=O)[C@H](N)Cc1ccc(O)cc1)C(=O)N[C@@H](Cc1c[nH]c2ccccc12)C(N)=O (stereo partly drawn),–
32 nM,1.3 nM,–,CNC(=N)NCCC[C@H](NC(=O)[C@H](CC(C)C)NC(=O)NNC(=O)[C@H](Cc1ccccc1)NC(=O)[C@H](CO)NC(=O)[C@@H](NC(=O)[C@@H](Cc1ccncc1)NC(=O)[C@H](N)Cc1ccc(O)cc1)[C@@H](C)O)C(=O)N[C@@H](Cc1c[nH]c2ccccc12)C(N)=O,–
22 nM,1.5 nM,–,CNC(=N)NCCC[C@H](NC(=O)[C@H](CC(C)C)NC(=O)NNC(=O)[C@H](Cc1ccccc1)NC(=O)[C@@H](NC(=O)[C@H](CC(N)=O)NC(=O)[C@@H](Cc1ccncc1)NC(=O)[C@H](N)Cc1ccc(O)cc1)C(C)(C)C)C(=O)N[C@@H](Cc1c[nH]c2ccccc12)C(N)=O,–
12 nM,1.8 nM,0.052 nM,CNC(=N)NCCC[C@H](NC(=O)[C@H](CC(C)C)NC(=O)NNC(=O)[C@H](Cc1ccccc1)NC(=O)[C@@H](NC(=O)[C@H](CC(N)=O)NC(=O)[C@@H](Cc1ccncc1)NC(=O)[C@H](N)Cc1ccc(O)cc1)C(C)C)C(=O)N[C@@H](Cc1c[nH]c2ccccc12)C(N)=O,Activity (Rattus norvegicus [6]): 80%; Activity (Rattus norvegicus [7]): 0%
4.2 nM,0.82 nM,0.034 nM,CNC(=N)NCCC[C@H](NC(=O)[C@H](CC(C)C)NC(=O)NNC(=O)[C@H](Cc1ccccc1)NC(=O)[C@@H](NC(=O)[C@H](CC(N)=O)NC(=O)[C@@H](Cc1c[nH]c2ccccc12)NC(=O)[C@@H](Cc1ccc(O)cc1)NC(=O)C1CC1)[C@@H](C)O)C(=O)N[C@@H](Cc1c[nH]c2ccccc12)C(N)=O,Ki (KiSS-1 receptor [3]): 0.087 nM
13 nM,0.63 nM,–,CNC(=N)NCCC[C@H](NC(=O)[C@H](CC(C)C)NC(=O)NNC(=O)[C@H](Cc1ccccc1)NC(=O)[C@@H](NC(=O)[C@H](C)NC(=O)[C@@H](Cc1c[nH]c2ccccc12)NC(=O)[C@H](N)Cc1ccc(O)cc1)[C@@H](C)O)C(=O)N[C@@H](Cc1c[nH]c2ccccc12)C(N)=O,–
6.8 nM,0.49 nM,–,CNC(=N)NCCC[C@H](NC(=O)[C@H](CC(C)C)NC(=O)NNC(=O)[C@H](Cc1ccccc1)NC(=O)[C@H](CO)NC(=O)[C@H](C)NC(=O)[C@@H](Cc1c[nH]c2ccccc12)NC(=O)[C@H](N)Cc1ccc(O)cc1)C(=O)N[C@@H](Cc1c[nH]c2ccccc12)C(N)=O,–
2.8 nM,0.64 nM,0.12 nM,CC[C@H](NC(=O)[C@@H](Cc1c[nH]c2ccccc12)NC(=O)[C@H](N)Cc1ccc(O)cc1)C(=O)N[C@@H](CO)C(=O)N[C@@H](Cc1ccccc1)C(=O)NNC(=O)N[C@@H](CC(C)C)C(=O)N[C@@H](CCCNC(=N)NC)C(=O)N[C@@H](Cc1c[nH]c2ccccc12)C(N)=O,Ki (KiSS-1 receptor [3]): 0.83 nM; Activity (Rattus norvegicus [6]): 0%
–,0.96 nM,0.035 nM,CC(C)C[C@H](NC(=O)CNC(=O)[C@H](Cc1ccccc1)NC(=O)[C@H](CO)NC(=O)[C@H](CC(N)=O)NC(=O)[C@H](Cc1c[nH]c2ccccc12)NC(=O)[C@H](CC(N)=O)NC(=O)[C@@H](N)Cc1ccc(O)cc1)C(=O)N[C@@H](CCCNC(=N)N)C(=O)N[C@@H](Cc1ccccc1)C(N)=O [KISSPEPTIN-10],–
2.3 nM,0.51 nM,0.037 nM,CNC(=N)NCCC[C@H](NC(=O)[C@H](CC(C)C)NC(=O)NNC(=O)[C@H](Cc1ccccc1)NC(=O)[C@H](CO)NC(=O)[C@H](CC(N)=O)NC(=O)[C@@H](Cc1c[nH]c2ccccc12)NC(=O)[C@H](N)Cc1ccc(O)cc1)C(=O)N[C@@H](Cc1c[nH]c2ccccc12)C(N)=O,remaining at 336 h [9]: 33.4%; remaining at 336 h [10]: 90.8%; Activity (Rattus norvegicus [1]): 0 rats (n = 5); Ki (KiSS-1 receptor [3]): 0.077 nM; remaining at 168 h [11]: 98.2%; remaining at 336 h [12]: 28%; Activity (Rattus norvegicus [5]): 40%; remaining at 168 h [13]: 60.8%; remaining at 168 h [14]: 96%; remaining at 168 h [15]: 56.5%; remaining at 336 h [16]: 97.1%; Activity (Rattus norvegicus [7]): 80%
5.7 nM,1.6 nM,0.086 nM,CNC(=N)NCCC[C@H](NC(=O)[C@H](CC(C)C)NC(=O)NNC(=O)[C@H](Cc1ccccc1)NC(=O)[C@@H](NC(=O)[C@H](CC(N)=O)NC(=O)[C@@H](Cc1ccncc1)NC(=O)[C@H](N)Cc1ccc(O)cc1)[C@@H](C)O)C(=O)N[C@@H](Cc1c[nH]c2ccccc12)C(N)=O,–
1.7 nM,0.44 nM,0.027 nM,CNC(=N)NCCC[C@H](NC(=O)[C@H](CC(C)C)NC(=O)NNC(=O)[C@H](Cc1ccccc1)NC(=O)[C@@H](NC(=O)[C@H](CC(N)=O)NC(=O)[C@@H](Cc1c[nH]c2ccccc12)NC(=O)[C@@H](Cc1ccc(O)cc1)NC(=O)c1ccccc1)[C@@H](C)O)C(=O)N[C@@H](Cc1c[nH]c2ccccc12)C(N)=O,Activity (Rattus norvegicus [1]): 0 rats (n = 5)
110 nM,4.4 nM,–,CNC(=N)NCCC[C@H](NC(=O)[C@H](CC(C)C)NC(=O)NNC(=O)[C@H](Cc1ccccc1)NC(=O)[C@@H](NC(=O)[C@H](CC(N)=O)NC(=O)[C@@H](Cc1ccncc1)NC(=O)[C@H](N)Cc1ccc(O)cc1)c1ccccc1)C(=O)N[C@@H](Cc1c[nH]c2ccccc12)C(N)=O,–
2.2 nM,0.31 nM,0.028 nM,CNC(=N)NCCC[C@H](NC(=O)[C@H](CC(C)C)NC(=O)NNC(=O)[C@H](Cc1ccccc1)NC(=O)[C@@H](NC(=O)[C@H](CC(N)=O)NC(=O)[C@@H](Cc1c[nH]c2ccccc12)NC(=O)[C@H](N)Cc1ccc(O)cc1)C(C)C)C(=O)N[C@@H](Cc1c[nH]c2ccccc12)C(N)=O,Activity (Rattus norvegicus [7]): 0%
7.4 nM,0.59 nM,–,CNC(=N)NCCC[C@H](NC(=O)[C@H](CC(C)C)NC(=O)NNC(=O)[C@H](Cc1ccccc1)NC(=O)[C@H](Cc1c[nH]c2ccccc12)NC(=O)[C@H](CC(N)=O)NC(=O)[C@@H](Cc1ccncc1)NC(=O)[C@H](N)Cc1ccc(O)cc1)C(=O)N[C@@H](Cc1c[nH]c2ccccc12)C(N)=O,–
